This passage reports -Log KB results from ChEMBL document CHEMBL1123914, “6-Methylergoline-8-carboxylic acid esters as serotonin antagonists: N1-substituent effects on 5HT2 receptor affinity” (J Med Chem, 1987).

Assay [1] concerns the target T1, Serotonin 2 (5-HT2) receptor (Rattus norvegicus) (UniProt P30994+P08909+P14842). In words: Affinity towards 5-hydroxytryptamine 2 receptor by measuring its ability to antagonize serotonin-induced contractions in the rat jugular vein. The method, boiled down: (§1)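 Rat external jugular vein rings, cannulated and mounted between two L-shaped needles on a force transducer in Krebs bicarbonate buffer. Tissues equilibrated 1–2 h. After control cumulative serotonin contraction curves, vessels were incubated with antagonist for 1 h and the serotonin curves repeated. K_B = [B]/(dose ratio − 1), where dose ratio is agonist ED50 with antagonist over control ED50. Reported as −log K_B.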

Assay [2] has as its target T1, Serotonin 2 (5-HT2) receptor (Rattus norvegicus). In words: Affinity towards 5-hydroxytryptamine 2 receptor by measuring its ability to antagonize serotonin-induced contractions in the rat jugular vein; no appreciable 5-HT2 receptor affinity. In a few lines: as §1

Molecules are shown by their SMILES.

T1 sequence (P08909 whole entry, looked up): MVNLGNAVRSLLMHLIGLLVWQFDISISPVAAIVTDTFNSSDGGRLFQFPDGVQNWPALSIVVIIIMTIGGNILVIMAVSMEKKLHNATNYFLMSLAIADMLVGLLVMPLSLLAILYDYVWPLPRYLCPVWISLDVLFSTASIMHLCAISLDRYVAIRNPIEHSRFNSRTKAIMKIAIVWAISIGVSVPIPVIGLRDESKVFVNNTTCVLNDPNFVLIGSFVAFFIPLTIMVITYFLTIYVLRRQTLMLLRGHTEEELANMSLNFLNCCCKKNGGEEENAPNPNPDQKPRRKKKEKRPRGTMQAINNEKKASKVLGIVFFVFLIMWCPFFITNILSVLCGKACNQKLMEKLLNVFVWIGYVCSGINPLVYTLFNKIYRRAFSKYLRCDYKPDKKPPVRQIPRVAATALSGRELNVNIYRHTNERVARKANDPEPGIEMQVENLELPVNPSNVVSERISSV
T1 sequence (P14842 whole entry, looked up): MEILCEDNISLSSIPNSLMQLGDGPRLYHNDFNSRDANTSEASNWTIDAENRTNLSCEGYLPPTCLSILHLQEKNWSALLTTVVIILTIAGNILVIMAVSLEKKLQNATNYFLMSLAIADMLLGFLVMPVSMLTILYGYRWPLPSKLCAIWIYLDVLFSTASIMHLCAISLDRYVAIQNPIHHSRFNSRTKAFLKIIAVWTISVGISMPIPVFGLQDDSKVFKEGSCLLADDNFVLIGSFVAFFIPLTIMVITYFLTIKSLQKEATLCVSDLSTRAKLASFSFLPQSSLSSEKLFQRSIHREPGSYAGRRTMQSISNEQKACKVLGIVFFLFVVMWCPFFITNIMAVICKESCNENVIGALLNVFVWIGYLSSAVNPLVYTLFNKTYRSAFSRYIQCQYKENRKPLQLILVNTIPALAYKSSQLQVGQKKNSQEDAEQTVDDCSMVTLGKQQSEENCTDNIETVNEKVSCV
T1 sequence (P30994 whole entry, looked up): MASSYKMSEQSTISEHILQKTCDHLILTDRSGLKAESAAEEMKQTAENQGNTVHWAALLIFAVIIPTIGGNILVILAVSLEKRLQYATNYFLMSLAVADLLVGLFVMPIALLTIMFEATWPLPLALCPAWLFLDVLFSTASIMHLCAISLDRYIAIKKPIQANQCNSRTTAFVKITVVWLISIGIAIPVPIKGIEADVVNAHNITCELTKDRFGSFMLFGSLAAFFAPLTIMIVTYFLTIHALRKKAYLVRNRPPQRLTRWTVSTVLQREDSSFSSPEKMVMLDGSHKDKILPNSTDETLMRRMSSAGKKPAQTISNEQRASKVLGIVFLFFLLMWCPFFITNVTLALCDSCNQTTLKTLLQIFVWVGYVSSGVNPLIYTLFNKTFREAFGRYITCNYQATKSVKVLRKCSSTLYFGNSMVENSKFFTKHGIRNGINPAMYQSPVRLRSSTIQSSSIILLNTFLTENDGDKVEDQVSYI

`COC(=O)C1CC2c3cccc4c3c(cn4Cc3ccccc3)CC2N(C)C1` (stereo not given) gave a -Log KB in assay [1] of 7.64. Still for that read-out and setting: for `CC(O)C(C)OC(=O)C1CC2c3cccc4c3c(cn4C(C)C)CC2N(C)C1` (stereo not given) the value was 9.76; for `CC(O)C(C)OC(=O)C1CC2c3cccc4c3c(cn4C3CCCCCC3)CC2N(C)C1` (stereo not given), 7.45. The same measure, in the same setting: for `CCn1cc2c3c(cccc31)C1CC(C(=O)OC)CN(C)C1C2` (stereo not given) the value was 8.12; for `CC(C)Cn1cc2c3c(cccc31)C1CC(C(=O)OC(C)C(C)O)CN(C)C1C2` (stereo not given), 7.53; for `CC(O)C(C)OC(=O)C1CC2c3cccc4c3c(cn4Cc3ccccc3)CC2N(C)C1` (stereo not given), 7.37. The same measure, in the same setting: to `CC(O)C(C)OC(=O)C1CC2c3cccc4[nH]cc(c34)CC2N(C)C1` (stereo not given) belongs 8.42; to `CC(C)Cn1cc2c3c(cccc31)C1CC(C(=O)OCCO)CN(C)C1C2` (stereo not given), 7.42; to `COC(=O)C1CC2c3cccc4c3c(cn4C(C)C)CC2N(C)C1` (stereo not given), 8.29.

For `CN1CC(C(=O)OCCO)CC2c3cccc4[nH]cc(c34)CC21` (stereo not given), the -Log KB in assay [1] was 7.62. The same measure, in the same setting: for `CCc1c(C)[nH]c2ccc(N(C)C)cc12` the value was 4.93; for `CCn1cc2c3c(cccc31)C1CC(C(=O)OC(C)C(C)O)CN(C)C1C2` (stereo not given), 8.9. On to `CCC(CC)n1cc2c3c(cccc31)C1CC(C(=O)OC)CN(C)C1C2` (stereo not given), for which the -Log KB in assay [2] is below 7.

In assay [1], `CCCn1cc2c3c(cccc31)C1CC(C(=O)OC)CN(C)C1C2` (stereo not given) showed a -Log KB of 7.72. Still for that read-out and setting: for `CC(C)n1cc2c3c(cccc31)C1CC(C(=O)OCCO)CN(C)C1C2` (stereo not given) the value was 9.13. In assay [1], `CN1CC(C(=O)OCCO)CC2c3cccc4c3c(cn4Cc3ccccc3)CC21` (stereo not given) showed a -Log KB of 8.12. On the same count and under the same terms, for `COC(=O)C1CC2c3cccc4c3c(cn4CC(C)C)CC2N(C)C1` (stereo not given) the value was 7.57; for `CCc1c(C)n(C)c2ccc(N(C)C)cc12`, 6.51. Still for that read-out and setting: for `CCc1c(C)n(CC)c2ccc(N(C)C)cc12` the value was 6.45. `CN1CC(C(=O)OCCO)CC2c3cccc4c3c(cn4C)CC21` (stereo not given) registered a -Log KB in assay [1] of 8.63. In assay [2], `CC(O)C(C)OC(=O)C1CC2c3cccc4c3c(cn4C3CCCC3)CC2N(C)C1` (stereo not given) returned a -Log KB below 7.

Turning to `CCc1c(C)n(C(C)C)c2ccc(N(C)C)cc12`, the -Log KB in assay [1] amounted to 7.28. Still for that read-out and setting: for `CCCCCCCCn1cc2c3c(cccc31)C1CC(C(=O)OC(C)C(C)O)CN(C)C1C2` (stereo not given) the value was below 7. In assay [1], `COC(=O)C1CC2c3cccc4[nH]cc(c34)CC2N(C)C1` (stereo not given) yielded a -Log KB of 8.1.

With `CCCn1cc2c3c(cccc31)C1CC(C(=O)OC(C)C(C)O)CN(C)C1C2` (stereo not given), in assay [1], the -Log KB is 8.34. In the case of `C=CCn1cc2c3c(cccc31)C1CC(C(=O)OCCO)CN(C)C1C2` (stereo not given), the -Log KB in assay [1] stood at 8.17. Still for that read-out and setting: for `COC(=O)C1CC2c3cccc4c3c(cn4C)CC2N(C)C1` (stereo not given) the value was 8.23; for `C=CCn1cc2c3c(cccc31)C1CC(C(=O)OC)CN(C)C1C2` (stereo not given), 7.89.

In the case of `CCC(CC)n1cc2c3c(cccc31)C1CC(C(=O)OC(C)C(C)O)CN(C)C1C2` (stereo not given), in assay [2], the -Log KB was below 7. As for `CC(O)C(C)OC(=O)C1CC2c3cccc4c3c(cn4C)CC2N(C)C1` (stereo not given), the -Log KB in assay [1] came to 9.26.
